# Most compounds without a hit are left out; they make up all but 2.5% or so of the library.
# Vif imaging – blocks HIV Vif function; HEK293T cells, Vif self-association by quenched fluorescence, imaging, 24 h; inhibition, % at 7.49 µM; hit rate 0.35% among 340,000; in the data active = inhibition above about 50%, passing the limit was not always enough
# SMARCA2 activ – activators of SMARCA2 function; MG213 cells, MMTV-luciferase reporter, dexamethasone, overnight; activation, % at 9.1 µM; hit rate 1% among 370,000; AID 652017; in the data active = activation above about 7.8%;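 note: 0% = vehicle wells and 100% = reference activator wells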
# TAG inh – reduces triacylglycerol accumulation in H9c2 cells. Nile Red lipid (TAG) fluorescence; cells loaded with 200 µM oleic acid. inhibition, % at 12.5 µM. hit rate 0.66% among 230,000. AID 651582;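 active = pattern-corrected inhibition of lipid staining of at least 50% with the nuclear-stain viability signal not falling by more than 50%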;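 note: 0% = DMSO wells and 100% = triacsin C control wells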
# SR-BI DiI inh – blocks mouse SR-BI lipid uptake from DiI-HDL; inhibition, % at 12.5 µM; ldlA[mSR-BI] CHO cells, DiI-HDL uptake fluorescence, 3 h; hit rate 0.96% among 320,000;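 active = mean replicate inhibition of at least 70% and a set share of replicates each scoring 70 or more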;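 note: 0% = median of neutral control wells and 100% = median of positive control wells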
# Target sequence (Q61009 whole entry, looked up): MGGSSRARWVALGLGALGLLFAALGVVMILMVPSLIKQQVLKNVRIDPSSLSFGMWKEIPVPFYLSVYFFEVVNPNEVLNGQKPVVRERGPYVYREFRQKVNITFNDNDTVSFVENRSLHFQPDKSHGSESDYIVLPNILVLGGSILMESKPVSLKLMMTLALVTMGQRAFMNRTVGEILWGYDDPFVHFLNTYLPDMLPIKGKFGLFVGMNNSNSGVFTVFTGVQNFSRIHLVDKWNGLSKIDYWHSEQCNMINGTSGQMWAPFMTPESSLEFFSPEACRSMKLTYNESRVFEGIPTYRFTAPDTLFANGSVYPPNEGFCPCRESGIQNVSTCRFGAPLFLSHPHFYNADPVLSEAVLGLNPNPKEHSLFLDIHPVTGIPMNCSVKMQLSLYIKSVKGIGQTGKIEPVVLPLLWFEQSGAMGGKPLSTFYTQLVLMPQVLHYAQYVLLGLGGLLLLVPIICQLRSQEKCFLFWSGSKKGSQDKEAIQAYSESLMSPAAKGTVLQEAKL
# SR-BI uptake up – enhances SR-BI lipid uptake from DiI-HDL; CHO ldlA[mSR-BI] cells, DiI-HDL uptake fluorescence, 3 h; 100 = double the neutral-control signal; activation, % at 12.5 µM; hit rate 0.096% among 320,000;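 active = mean replicate activation of at least 60% and every replicate at or above 60%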;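 note: 0% = median plate neutral-control signal and 100% = twice that signal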
#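 Test system: SR-BI-overexpressing, LDLR-lacking CHO cells; Medium: Ham's F12 with 0.5% BSA, HEPES 25 mM, pH 7.4; Schedule: 3 h, 37 °C; Technique: bottom-read fluorescence, 550/595 nm.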
# Starred values were filed as active, the others as inactive; ? = inconclusive; . = no result given; + = active, no number; ! = not confirmed by another sample.
SMILES,Vif imaging,SMARCA2 activ,TAG inh,SR-BI DiI inh,SR-BI uptake up
O=C(NCc1ccccc1)[C@@H]1C[C@H]1[C@@H](NP(=O)(c1ccccc1)c1ccccc1)c1ccccc1,-1,1,25,-7,7
CN1CCN(C2=C(Cl)C(=O)c3ccccc3C2=O)CC1,-2,-9,58*,11,-11
Cn1nc(C(=O)Nc2nc3ccccc3[nH]2)c2ccccc2c1=O,3,16*,.,-31,31
O=C(N/N=C/c1ccc2c(c1)OCO2)c1ccc(COc2cccc3cccnc23)cc1,-2,-1,18,76*,-76
CCCCCn1c(N)c(-c2nc3ccccc3s2)c2c([N+](=O)[O-])nn(CC)c(=O)c21,1,-2,.,83*,-83
CS(=O)(=O)c1cccc(C(=O)Nc2cccc(S(=O)(=O)N3CCCC3)c2)c1,-6,-3,6,83*,-83
CCOc1cc(C=NN=C2c3ccccc3-c3ccccc32)ccc1O,1,-5,30,76*,-76
O=C(N/N=C/c1c(O)ccc2ccccc12)c1cccc(C(F)(F)F)c1,3,-1,.,137*,-137
CC1CCCN(S(=O)(=O)c2ccc(C(=O)Nc3ccccc3-c3nc4ccccc4[nH]3)cc2)C1 (stereo unspecified),3,0,.,30,-30
CCCOC(=O)c1c(NC(=O)/C=C/c2cnn(C)c2C)sc(C(=O)OCC)c1C,.,-3,.,76*,-76
CCOC(=O)CSc1c(-c2cccs2)[nH]c2ccccc12,-18,-3,.,45,-45
COc1ccc(-c2csc(N(CC3CCCO3)C(=O)c3ccc(C)cc3)n2)cc1 (stereo unspecified),-5,-5,-60,77*,-77
CCOc1cc(CNCCc2ccc(S(N)(=O)=O)cc2)ccc1OCc1ccc(Cl)cc1,-3,0,67*,5,-5
CCOC(=O)C1CSCCS(=O)(=O)N1Cc1ccc(C)cc1 (stereo unspecified),.,6,.,.,.
CCN1CCc2c(OCc3ccccc3)cccc2C1=O,-3,-1,-3,80*,-80
COc1cc(C(C)=O)ccc1OCC(=O)NCC1(N2CCCCC2)CCCCC1,51*,-3,8,3,-3
CCOC(=O)c1cc(C)n(CCc2ccccc2)c1C,1,1,-12,80*,-80
Cc1ccc(NC(=O)CCNS(=O)(=O)c2ccc3c(c2)oc(=O)n3C)cc1,.,-2,.,6,-6
COCCN1C(=O)C2=C(C1=O)C1N(C)c3ccccc3[C@@]13C[C@@H](CO)N(S(=O)(=O)c1ccc(OC)cc1)C3=N2 (stereo partly specified),.,1,.,.,.
O=C(NNc1c2ccccc2nc2ccccc12)C12CC3CC(CC(C3)C1)C2,-2,-1,7,14,-14
Cc1ccc(C(=O)N/N=C/c2ccc(OC(=O)c3ccccc3Cl)cc2)cn1,58*,0,.,?,-73
CC1CC(C)CN(C(=O)COC(=O)CN2C(=O)c3ccccc3C2=O)C1 (stereo unspecified),0,0,-7,3,-3
O=C(Nc1cccc(Cl)c1)Nc1nc(-c2ccc(Cl)cc2)cs1,-10,-1,-7,79*,-79
COC(=O)[C@]12C[C@H](CC(=O)N3CCN(C(=O)C4CC4)CC3)C(=O)N(CCc3ccc(OC)c(OC)c3)C1=C[C@H](C(C)C)O[C@@H]2C1CC1,.,-2,.,.,.
O=[N+]([O-])c1ccccc1CSc1ccccn1,-2,-1,-1,4,-4
SMILES,Vif imaging,SMARCA2 activ,TAG inh,SR-BI DiI inh,SR-BI uptake up
COc1ccc2c(c1)cc(C(=O)N/N=C/c1c(O)c(C(=O)O)cc3ccccc13)n2C,-3,1,.,86*,-86
CCn1cc(C(=O)NP(=O)(Nc2ccc(C)cc2)Nc2ccc(C)cc2)c2ccccc21,2,-3,2,-165,165*
COc1ccc(NCC(=O)N/N=C/c2cc([N+](=O)[O-])ccc2N2CCCC2)cc1,0,-1,.,86*,-86
CCOC(=O)C1(C)C(C(=O)OC)=C(c2ccc(OC)cc2)c2ccccc2N1C(=O)OC (stereo unspecified),-13,-1,2,-18,18
Oc1ccc(-c2cn3ccccc3n2)cc1,2,6,1,.,.
COc1ccc(NC(=O)Cc2csc(NC(=O)Nc3ccccc3OC)n2)cc1,-5,0,-30,.,.
CCCCc1c(-c2ccccc2OC)ncn1Cc1cccc(C)c1,.,-5,.,.,.
COc1ccccc1-c1cc(C(=O)Nc2sc3c(c2C#N)CCC(C)C3)c2ccccc2n1 (stereo unspecified),-4,-5,30,86*,-86
O=C(NCc1cccs1)C1CCC(CNS(=O)(=O)c2cccs2)CC1 (stereo unspecified),-1,2,1,-6,6
Cc1[nH]c2ccccc2c1N=Nc1ccccc1F,-2,1,10,35,-35
CC(=O)Nc1ccc(NC(=O)c2nc(S(=O)(=O)Cc3ccccc3)ncc2Cl)cc1,-24,-10,.,-14,14
O=C(Nc1nc2c(cc3c4c(cccc42)CC3)s1)c1ccccc1Cl,-1,0,.,76*,-76
COc1cccc(CNCCSc2nnnn2C)c1,10,3,.,-60,60*
CCCCC1OC23CCCCC2C(C#N)(C#N)C1(C#N)C(=N)O3 (stereo unspecified),-7,0,.,-35,35
Cc1nnc(NC(=O)CSc2nnc(NC(=O)C(C)(C)C)s2)s1,75*,-2,11,-21,21
Cc1c(C(c2ccc(C(=O)O)cc2)c2c(C)n(C)n(-c3ccccc3)c2=O)c(=O)n(-c2ccccc2)n1C,-9,3,.,76*,-76
Cc1cccc(Nc2nc(N)nc(CCl)n2)c1C,3,-12,80*,.,.
COc1cc(N/N=C(\C)c2ccc(O)c(C)c2)nc(-c2ccccc2)n1,5,0,13,92*,-92
COC(=O)[C@]1(CC(C)C)N[C@H](c2ccc(SC3CCCCC3)c(OC)c2)[C@@H]2C(=O)N(C)C(=O)[C@@H]21,8,0,20,75*,-75
COCC(=O)N[C@H]1C[C@@H]2O[C@@H](CO)CC[C@@H]2O[C@@H]1CCc1ccc(-c2ccccc2)cc1,.,-2,.,.,.
COc1cc2c(c3c1c(=O)c1ccccc1n3C)C=CC(C)(C)O2,.,4,.,.,.
Fc1ccc([C@@H]2CCNC[C@H]2COc2ccc3c(c2)OCO3)cc1,-6,0,52*!,-7,7
CC(=O)O[C@H]1C(=O)[C@@]2(C)[C@H]([C@H](OC(=O)c3ccccc3)[C@]3(O)C[C@H](OC(=O)[C@H](O)[C@@H](NC(=O)c4ccccc4)c4ccccc4)C(C)=C1C3(C)C)[C@]1(OC(C)=O)CO[C@@H]1C[C@@H]2O,4,1,56*,-7,7
COc1ccc(C(=O)Nc2ccc(S(=O)(=O)Nc3ncccn3)cc2)cc1OC,8,-2,.,-4,4
COc1cccc(C(=O)N(CCN2CCOCC2)Cc2ccc(OC)c(OC)c2)c1,.,-4,.,.,.
CCCCn1c(N)c(-c2nc3ccccc3s2)c2c([N+](=O)[O-])nn(C)c(=O)c21,0,3,.,93*,-93
CCCc1c(C(=O)N/N=C/c2c[nH]c3ccccc23)nnn1-c1nonc1N,0,-1,2,.,.
O=C(Nc1ccc2oc(-c3cccnc3)nc2c1)c1ccc([N+](=O)[O-])o1,8,6,75*,16,-16
O=C1Nc2ccccc2/C1=N\N=C\C1=C(N2CCOCC2)C(=C\c2ccccc2)/CC1,-19,-2,.,128*,-128

# Screens from PubChem.
